The source made the active and inactive calls. The calls are words filed in the database; no cut-off is given here.
Legend:
[1] = test system: IB3-1; experiment: Antiproliferative activity against human IB3-1 cells after 2 days by cell counting analysis; format: cell-based; conditions: IB3-1, 48 h
In short: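 IB3-1 cells from a CF patient (ΔF508/W1282X), immortalized with adeno12/SV40, grown in LHC-8 with 5% FBS and no gentamycin at 37°C/5% CO₂. Treated at 12.5, 25, 50, 100, 200 and 800 µM. Cells counted by Coulter counter after 2 days, with untreated cells in log phase. IC₅₀ is the concentration giving 50% inhibition of cell growth.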

[2] = Inhibition of NF-kappaB (unknown origin) assessed as decrease in NF-kappaB/DNA interaction using 32P-labeled target NF-kappaB double-stranded oligonucleotide after 30 mins by EMSA; parameters: species or system Homo sapiens
In short: (§1)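 Purified NF-κB p50 (0.1 µl/20 µl, 50 gsu) was combined with 0.25 ng of ³²P-labeled double-stranded NF-κB consensus oligonucleotide. Bound 30 min at room temperature, then run on 6% polyacrylamide in 0.25× TBE at 200 V. IC₅₀ is 50% inhibition of the complex.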

[3] = species on record: Homo sapiens; experiment: Inhibition of NF-kappaB (unknown origin) assessed as decrease in NF-kappaB/DNA interaction at 12.5 to 100 uM using 32P-labeled target NF-kappaB double-stranded oligonucleotide after 30 mins by EMSA; in short: as §1
[4] = species on record: Homo sapiens; experiment: Inhibition of NF-kappaB (unknown origin) assessed as decrease in NF-kappaB/DNA interaction at 12.5 uM using 32P-labeled target NF-kappaB double-stranded oligonucleotide after 30 mins by EMSA
[5] = test system: Salmonella typhimurium; experiment: Genotoxicity in Salmonella typhimurium TA98 assessed as revertant colonies at 5 uL/plate in presence of Sprague-Dawley rat S9 metabolic activation after 72 hrs by Ames test (reference value: 1); format: toxicity, organism-based; conditions: salmonella enterica subsp. enterica serovar typhimurium
[6] = test system: Salmonella typhimurium; experiment: Genotoxicity in Salmonella typhimurium TA100 assessed as revertant colonies at 100 uL/plate in absence of Sprague-Dawley rat S9 metabolic activation after 72 hrs by Ames test (reference value: 1); format: toxicity, organism-based; conditions: salmonella enterica subsp. enterica serovar typhimurium
[7] = test system: Salmonella typhimurium; experiment: Genotoxicity in Salmonella typhimurium TA98 assessed as revertant colonies at 1 uL/plate in absence of Sprague-Dawley rat S9 metabolic activation after 72 hrs by Ames test (reference value: 1); format: toxicity, organism-based; conditions: salmonella enterica subsp. enterica serovar typhimurium
[8] = test system: Salmonella typhimurium; experiment: Genotoxicity in Salmonella typhimurium TA98 assessed as revertant colonies at 100 uL/plate in presence of Sprague-Dawley rat S9 metabolic activation after 72 hrs by Ames test (reference value: 1); format: toxicity, organism-based; conditions: salmonella enterica subsp. enterica serovar typhimurium
[9] = test system: Salmonella typhimurium; experiment: Genotoxicity in Salmonella typhimurium TA100 assessed as revertant colonies at 100 uL/plate in presence of Sprague-Dawley rat S9 metabolic activation after 72 hrs by Ames test (reference value: 1); format: toxicity, organism-based; conditions: salmonella enterica subsp. enterica serovar typhimurium
[10] = test system: Salmonella typhimurium; experiment: Genotoxicity in Salmonella typhimurium TA98 assessed as revertant colonies at 50 uL/plate in presence of Sprague-Dawley rat S9 metabolic activation after 72 hrs by Ames test (reference value: 1); format: toxicity, organism-based; conditions: salmonella enterica subsp. enterica serovar typhimurium
[11] = test system: Salmonella typhimurium; experiment: Genotoxicity in Salmonella typhimurium TA98 assessed as revertant colonies at 10 uL/plate in presence of Sprague-Dawley rat S9 metabolic activation after 72 hrs by Ames test (reference value: 1); format: toxicity, organism-based; conditions: salmonella enterica subsp. enterica serovar typhimurium
[12] = test system: Salmonella typhimurium; experiment: Genotoxicity in Salmonella typhimurium TA98 assessed as revertant colonies at 100 uL/plate in absence of Sprague-Dawley rat S9 metabolic activation after 72 hrs by Ames test (reference value: 1); format: toxicity, organism-based; conditions: salmonella enterica subsp. enterica serovar typhimurium
[13] = test system: Salmonella typhimurium; experiment: Genotoxicity in Salmonella typhimurium TA100 assessed as revertant colonies at 10 uL/plate in presence of Sprague-Dawley rat S9 metabolic activation after 72 hrs by Ames test (reference value: 1); format: toxicity, organism-based; conditions: salmonella enterica subsp. enterica serovar typhimurium
[14] = test system: Salmonella typhimurium; experiment: Genotoxicity in Salmonella typhimurium TA100 assessed as revertant colonies at 10 uL/plate in absence of Sprague-Dawley rat S9 metabolic activation after 72 hrs by Ames test (reference value: 1); format: toxicity, organism-based; conditions: salmonella enterica subsp. enterica serovar typhimurium
[15] = test system: Salmonella typhimurium; experiment: Genotoxicity in Salmonella typhimurium TA100 assessed as revertant colonies at 5 uL/plate in absence of Sprague-Dawley rat S9 metabolic activation after 72 hrs by Ames test (reference value: 1); format: toxicity, organism-based; conditions: salmonella enterica subsp. enterica serovar typhimurium
[16] = test system: Salmon testes DNA; experiment: Induction of damage in salmon testes DNA at 100 uM in presence of 2.5 to 7.5 J/cm2 UVA irradiation by ethidium bromide dye-based agarose gel electrophoresis analysis; format: nucleic-acid assay; conditions: salmonidae
[17] = test system: Salmonella typhimurium; experiment: Genotoxicity in Salmonella typhimurium TA100 assessed as revertant colonies at 50 uL/plate in presence of Sprague-Dawley rat S9 metabolic activation after 72 hrs by Ames test (reference value: 1); format: toxicity, organism-based; conditions: salmonella enterica subsp. enterica serovar typhimurium
[18] = test system: Salmon testes DNA; experiment: Induction of damage in salmon testes DNA at 100 uM in absence of 2.5 to 7.5 J/cm2 UVA irradiation by ethidium bromide dye-based agarose gel electrophoresis analysis; format: nucleic-acid assay; conditions: salmonidae
[19] = test system: Salmonella typhimurium; experiment: Genotoxicity in Salmonella typhimurium TA100 assessed as revertant colonies at 1 uL/plate in presence of Sprague-Dawley rat S9 metabolic activation after 72 hrs by Ames test (reference value: 1); format: toxicity, organism-based; conditions: salmonella enterica subsp. enterica serovar typhimurium
[20] = test system: Salmonella typhimurium; experiment: Genotoxicity in Salmonella typhimurium TA100 assessed as revertant colonies at 5 uL/plate in presence of Sprague-Dawley rat S9 metabolic activation after 72 hrs by Ames test (reference value: 1); format: toxicity, organism-based; conditions: salmonella enterica subsp. enterica serovar typhimurium
[21] = test system: Salmonella typhimurium; experiment: Genotoxicity in Salmonella typhimurium TA100 assessed as revertant colonies at 50 uL/plate in absence of Sprague-Dawley rat S9 metabolic activation after 72 hrs by Ames test (reference value: 1); format: toxicity, organism-based; conditions: salmonella enterica subsp. enterica serovar typhimurium
[22] = test system: Salmonella typhimurium; experiment: Genotoxicity in Salmonella typhimurium TA100 assessed as revertant colonies at 1 uL/plate in absence of Sprague-Dawley rat S9 metabolic activation after 72 hrs by Ames test (reference value: 1); format: toxicity, organism-based; conditions: salmonella enterica subsp. enterica serovar typhimurium
[23] = test system: Salmonella typhimurium; experiment: Genotoxicity in Salmonella typhimurium TA98 assessed as revertant colonies at 10 uL/plate in absence of Sprague-Dawley rat S9 metabolic activation after 72 hrs by Ames test (reference value: 1); format: toxicity, organism-based; conditions: salmonella enterica subsp. enterica serovar typhimurium
[24] = test system: Salmonella typhimurium; experiment: Genotoxicity in Salmonella typhimurium TA98 assessed as revertant colonies at 1 uL/plate in presence of Sprague-Dawley rat S9 metabolic activation after 72 hrs by Ames test (reference value: 1); format: toxicity, organism-based; conditions: salmonella enterica subsp. enterica serovar typhimurium
[25] = test system: Salmonella typhimurium; experiment: Genotoxicity in Salmonella typhimurium TA98 assessed as revertant colonies at 5 uL/plate in absence of Sprague-Dawley rat S9 metabolic activation after 72 hrs by Ames test (reference value: 1); format: toxicity, organism-based; conditions: salmonella enterica subsp. enterica serovar typhimurium
[26] = test system: Salmonella typhimurium; experiment: Genotoxicity in Salmonella typhimurium TA98 assessed as revertant colonies at 50 uL/plate in absence of Sprague-Dawley rat S9 metabolic activation after 72 hrs by Ames test (reference value: 1); format: toxicity, organism-based; conditions: salmonella enterica subsp. enterica serovar typhimurium

Compound: Cc1cc2c(C(C)C)cc(=O)oc2c2c(C)coc12
- IC50 [1]: > 200 µM
- IC50 [2]: 18.9 µM
- inhibition [3]: Active

Compound: CCCc1cc(=O)oc2c1cc(C)c1occ(C)c12
- IC50 [1]: 200 µM
- IC50 [2]: 21.9 µM
- inhibition [3]: Active

Compound: CCc1cc(=O)oc2c1cc(C)c1occ(C)c12
- IC50 [1]: 50 µM
- IC50 [2]: 8 µM
- inhibition [3]: Active
- inhibition [4]: Active

Compound: CCCc1cc(=O)oc2c1cc(CC)c1occ(C)c12
- IC50 [1]: 162 µM
- IC50 [2]: 19.8 µM
- inhibition [3]: Active

Compound: CCc1cc(=O)oc2c1cc(CC)c1occ(C)c12
- IC50 [1]: > 200 µM
- IC50 [2]: 17.8 µM
- inhibition [3]: Active

Compound: CCc1cc2c(C)cc(=O)oc2c2c(C)coc12
- IC50 [1]: > 200 µM
- IC50 [2]: 24 µM
- inhibition [3]: Active

Compound: Cc1cc(=O)oc2c1cc(C)c1occ(C)c12
- T/C [5]: 1.9
- T/C [6]: 1.03
- T/C [7]: 1.03
- T/C [8]: 6.86
- T/C [9]: 2.52
- T/C [10]: 8.25
- T/C [11]: 4.5
- T/C [12]: 1.22
- T/C [13]: 1.04
- T/C [14]: 1.06
- T/C [15]: 1.03
- Activity [16]: Active
- T/C [17]: 1.16
- inhibition [3]: Active
- Activity [18]: Active
- T/C [19]: 1.1
- T/C [20]: 1
- T/C [21]: 1.09
- T/C [22]: 0.99
- T/C [23]: 1.16
- T/C [24]: 0.75
- T/C [25]: 0.63
- T/C [26]: 0.97

Reference: ChEMBL document CHEMBL4152196, “Design, synthesis and biological evaluation of novel trimethylangelicin analogues targeting nuclear factor kB (NF-kB)” (Eur J Med Chem, 2018)
